This is an account of results in PMC3747510 (Scientific Reports, 2013).

A word on the IC50: it is the concentration needed to halve the response being measured. For orientation: MIC means the least concentration at which growth counts as inhibited.

Where a chain is given by its changes, count along the chain named. Values after ≈ are worked out from the molar mass of the structure shown. Where only a bound is given, the exact number is not on record here.

The target in experiment [1] is Human cytosolic LeuRS (Homo sapiens, UniProt Q9P2J5). The experiment in a line: Aminoacylation inhibition. Type of experiment: biochemical. The procedure, abridged: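 Human cytosolic or mitochondrial LeuRS, expressed in E. coli. Aminoacylation run at 30°C. At least six test-compound concentrations were tested, with enzyme amount set to form 10 pmol Leu-tRNALeu in 5 min. IC50 was taken from a fitted dose-response curve, as the mean of at least two independent experiments.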

Experiment [2] relates to A549. The experiment is described as follows: Cell proliferation assay. As to conditions: Homo sapiens, A549, read-out: IC50, Human cell lines, A549. Type of experiment: cell-based. The method, boiled down: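 Cells in DMEM/10% FBS, 37°C, 5% CO2. Seeded from 1 × 10^5 cells/mL and allowed to adhere overnight. Test compound added at 2.5–100 μg/mL (0.5% DMSO final), five wells per concentration. Incubated 0, 24, 48 or 72 h, then 4 h with MTS/PMS (20:1), and A492 read. DMSO and medium-only controls. IC50 by nonlinear regression against log concentration.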

For experiment [3], the system named is S. pneumoniae. The experiment is described as follows: Broth microdilution MIC, S. pneumoniae. The format is cell-based. As to conditions: Streptococcus pneumoniae, 24 h, read-out: MIC, Bacteria, S. pneumoniae. The method, boiled down: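 S. pneumoniae clinical isolate, from paediatric community-acquired pneumonia. CLSI M7-A7 broth microdilution in Mueller Hinton broth with 2.5% lysed sheep blood, inoculum about 2 × 10^8 CFU/mL. Serial test-compound dilutions, 37°C for 24 h. MIC was the lowest concentration suppressing visible growth.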

In experiment [4] the target is T1, SpLeuRS (Streptococcus pneumoniae serotype 4, UniProt Q97SS0).
T1 sequence (Q97SS0 1-833): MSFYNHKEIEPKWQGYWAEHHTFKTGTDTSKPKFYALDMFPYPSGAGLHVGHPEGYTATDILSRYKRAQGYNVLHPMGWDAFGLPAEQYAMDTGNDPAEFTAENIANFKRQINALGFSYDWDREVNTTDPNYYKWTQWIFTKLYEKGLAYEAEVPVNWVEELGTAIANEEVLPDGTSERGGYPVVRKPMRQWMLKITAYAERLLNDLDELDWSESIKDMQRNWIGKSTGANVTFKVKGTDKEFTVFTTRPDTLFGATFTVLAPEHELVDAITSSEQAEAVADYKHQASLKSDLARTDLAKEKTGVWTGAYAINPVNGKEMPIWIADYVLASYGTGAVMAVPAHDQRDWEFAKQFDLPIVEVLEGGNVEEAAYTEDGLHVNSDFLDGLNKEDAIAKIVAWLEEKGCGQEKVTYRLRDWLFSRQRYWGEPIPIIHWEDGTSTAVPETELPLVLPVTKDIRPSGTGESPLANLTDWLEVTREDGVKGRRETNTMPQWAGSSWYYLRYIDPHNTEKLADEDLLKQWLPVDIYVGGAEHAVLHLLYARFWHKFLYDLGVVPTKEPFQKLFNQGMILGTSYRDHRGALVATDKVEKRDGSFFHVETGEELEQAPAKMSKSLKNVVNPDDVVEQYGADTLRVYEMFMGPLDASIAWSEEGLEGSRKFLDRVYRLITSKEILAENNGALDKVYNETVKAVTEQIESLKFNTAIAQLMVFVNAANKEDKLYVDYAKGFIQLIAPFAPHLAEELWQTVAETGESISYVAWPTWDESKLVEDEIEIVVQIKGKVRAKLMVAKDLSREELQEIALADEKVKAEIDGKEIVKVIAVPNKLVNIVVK
The experiment in a line: ATP-PPi exchange. Type of experiment: biochemical. As to conditions: 200 μM ZCL039. The procedure, abridged:
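Leucine activation (ATP-PPi exchange) at 37°C with 10 nM N-His6 SpLeuRS, expressed in E. coli BL21(DE3) and Ni-NTA purified. Run with or without test compound in DMSO. The [32P]ATP formed was separated and counted. Means of three independent experiments.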

For experiment [5], the system named is SpLeuRS-MmLinker. The experiment is described as follows: Aminoacylation by SpLeuRS-MmLinker chimeric mutant. The format is biochemical, Streptococcus pneumoniae. The conditions noted are these: 50 μM ZCL039. The procedure, abridged:
(§1)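 Aminoacylation at 37°C, started with 4 mM ATP. Point mutants were made by site-directed mutagenesis. The MmLinker chimera has CP1 Lys226–Thr411 replaced by a nonapeptide. Means of three independent experiments.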

The target of experiment [6] is T2, SpLeuRS D344A (Streptococcus pneumoniae serotype 4, UniProt Q97SS0, D344A).
T2 sequence (Q97SS0 1-833 D344A): T1 sequence (Q97SS0 1-833) with D344A
The experiment in a line: Aminoacylation by SpLeuRS D344A mutant. As to conditions: 50 μM ZCL039. Type of experiment: biochemical. The procedure, abridged: as §1

Human cytosolic LeuRS, sequence (Q9P2J5 whole entry): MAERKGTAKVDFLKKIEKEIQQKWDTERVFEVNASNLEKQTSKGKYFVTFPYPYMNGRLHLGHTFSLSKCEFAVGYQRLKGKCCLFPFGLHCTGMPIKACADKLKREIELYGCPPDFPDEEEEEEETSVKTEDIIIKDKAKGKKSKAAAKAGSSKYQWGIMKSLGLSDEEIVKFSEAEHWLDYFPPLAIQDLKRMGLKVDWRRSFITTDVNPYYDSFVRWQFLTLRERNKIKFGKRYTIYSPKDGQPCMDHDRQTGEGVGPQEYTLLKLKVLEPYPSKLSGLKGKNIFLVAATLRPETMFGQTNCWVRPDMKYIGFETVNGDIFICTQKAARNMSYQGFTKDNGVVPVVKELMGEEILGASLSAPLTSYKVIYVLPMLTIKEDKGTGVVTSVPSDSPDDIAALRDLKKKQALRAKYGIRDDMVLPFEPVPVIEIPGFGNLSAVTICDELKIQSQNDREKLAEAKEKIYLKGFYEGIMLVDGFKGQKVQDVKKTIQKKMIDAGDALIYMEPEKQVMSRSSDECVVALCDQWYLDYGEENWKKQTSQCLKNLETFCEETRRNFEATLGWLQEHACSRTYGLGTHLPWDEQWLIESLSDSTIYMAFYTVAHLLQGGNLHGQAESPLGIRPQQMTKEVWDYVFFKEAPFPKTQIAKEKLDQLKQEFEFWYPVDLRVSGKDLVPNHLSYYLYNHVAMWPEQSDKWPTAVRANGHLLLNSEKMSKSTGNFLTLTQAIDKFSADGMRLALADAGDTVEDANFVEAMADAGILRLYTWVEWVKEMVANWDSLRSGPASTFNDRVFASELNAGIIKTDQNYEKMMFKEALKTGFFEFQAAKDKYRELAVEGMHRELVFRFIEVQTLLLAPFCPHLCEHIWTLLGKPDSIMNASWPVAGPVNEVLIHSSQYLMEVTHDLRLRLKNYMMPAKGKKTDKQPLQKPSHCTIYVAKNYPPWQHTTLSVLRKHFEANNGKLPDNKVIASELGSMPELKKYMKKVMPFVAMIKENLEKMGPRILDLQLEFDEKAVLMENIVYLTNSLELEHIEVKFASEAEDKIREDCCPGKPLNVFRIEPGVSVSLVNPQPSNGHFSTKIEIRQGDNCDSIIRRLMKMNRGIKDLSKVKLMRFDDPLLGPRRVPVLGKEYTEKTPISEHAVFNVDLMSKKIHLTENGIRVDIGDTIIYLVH

`OB1OCc2ccc(C(O)c3ccccc3)cc21` (centres unmarked) [ZCL039, [6-(1-phenyl-1-hydroxylmethyl)]-1,3-dihydro-1-hydroxy-2,1-benzoxaborole]: the IC50 was over 250 µM in experiment [1] and over 200 µM in experiment [2]. For the same compound, the “Fold more sensitivity of SpLeuRS than human cytosolic LeuRS” value in experiment [1] (aminoacylation) was “over 150 fold”. Moreover, the “Fold less sensitive than SpLeuRS” value in experiment [1] (human cytosolic and mitochondrial LeuRSs vs SpLeuRS) was “approximately 150 fold”. For the same compound, the MIC in experiment [3] was 5 µg/mL (≈ 20.8 µM). Further, the “Effect on PPi exchange activity of SpLeuRS” value in experiment [4] was “not affected”. For the same compound, in experiment [5], the “Effect on tRNA charging activity of SpLeuRS-MmLinker” value is recorded as “not affected”. Also, the “Effect of D344A mutation on sensitivity of SpLeuRS to ZCL039” value in experiment [6] is “reduced the sensitivity”.
